The list is not random: actives were taken first. Their share in the collection is about 2.9%.
CHO-K1 Ca PAM: nonselective activator or artifact in parental CHO-K1 calcium assay | ATP EC20, Fluo-8 calcium fluorescence; 0% at ATP EC20, 100% at ATP max | activation, % at 3 µM | 360,000 compounds, 0.02% hits | AID 602247;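 active = activation above the run cutoff, the mean activation of all test compounds plus 3 SD, cut at about 40% in these data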;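 note: peak over basal fluorescence ratio in a 140 s read after ATP addition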
CHO-K1 Ca antag: nonselective inhibitor or artifact in parental CHO-K1 cells. ATP-induced calcium, Fluo-8 fluorescence. inhibition, % at 3 µM. 360,000 compounds, 0.6% hits. AID 602250;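 active = inhibition above a per-plate cutoff, the plate's mean sample inhibition plus 3 SD, cut at about 24% in these data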
CHO-K1 Ca ag: counter-screen for M1 agonists: effect in parental CHO-K1 cells; Fluo-8 calcium fluorescence; scaled to maximal ATP response, vehicle zero; activation, % at 3 µM; 360,000 compounds, 0.48% hits; in the data active = activation above about 15%;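 note: untransfected CHO-K1 host cells lacking M1 receptor as counterscreen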
OX1R antag-1: antagonists of human orexin 1 receptor (OX1R) | OX1R-expressing cells, FRET antagonist read-out | inhibition, % at 6.6 µM | AID 485270 | O43613 | 330,000 compounds, 1.8% hits; in the data active = inhibition mostly above about 38%, no sharp cut-off; inactive = mostly below about 40%
Target sequence (O43613 whole entry, looked up): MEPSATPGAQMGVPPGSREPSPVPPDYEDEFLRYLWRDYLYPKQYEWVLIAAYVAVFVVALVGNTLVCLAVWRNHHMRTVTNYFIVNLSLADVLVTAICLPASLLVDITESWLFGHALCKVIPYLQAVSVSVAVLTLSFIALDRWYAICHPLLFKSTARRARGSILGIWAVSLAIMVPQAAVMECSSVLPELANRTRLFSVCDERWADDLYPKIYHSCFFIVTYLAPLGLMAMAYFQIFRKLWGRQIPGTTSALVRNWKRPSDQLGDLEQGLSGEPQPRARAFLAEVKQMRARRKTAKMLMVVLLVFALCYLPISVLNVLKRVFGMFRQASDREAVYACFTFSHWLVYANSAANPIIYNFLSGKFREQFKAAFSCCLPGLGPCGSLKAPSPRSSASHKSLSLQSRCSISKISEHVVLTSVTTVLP
OX1R antag-2: human HCRTR1 antagonism | O43613 | inhibition, % at 5 µM | CHO/OX1R cells, Fluo-8 calcium fluorescence, orexin A | 330,000 compounds, 0.43% hits;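 active = inhibition above its plate's threshold, mean inhibition of all tested compounds on the plate plus 3 SD, cut at about 37% in these data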
CHO parental Ca: counter-screen for OX1R antagonists: effect in parental CHO cells. parental CHO-K1, ATP-induced calcium, Fluo-8 fluorescence. inhibition, % at 5.6 µM. 330,000 compounds, 0.63% hits. AID 463079;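 active = inhibition above that plate's mean sample inhibition plus 3 SD, cut at about 26% in these data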
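test system = CHO parental line | reagent = ATP stimulus | measured by = intracellular calcium via Fluo-8 no-wash fluorescent dye | control set = ATP and no-ATP DMSO wells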
Numbers stand for hits; i = inactive; nt = not tested or not shown.

SMILES	CHO-K1 Ca PAM	CHO-K1 Ca antag	CHO-K1 Ca ag	OX1R antag-1	OX1R antag-2	CHO parental Ca
O=[N+]([O-])c1ccc(Nc2ccccc2)c2nonc12	i	i	i	68	i	i
Cc1cc(C(=O)NCC(=O)OCC(=O)NCCc2ccccc2)ccc1[N+](=O)[O-]	i	53	i	i	i	i
CC1CCCC(NC(=O)CSc2ncccn2)C1C (stereo not drawn)	i	27	i	i	i	i
O=C(Nc1cccc(C(F)(F)F)c1)C1CCCN1S(=O)(=O)c1cccc2cccnc12 (stereo not drawn)	i	i	i	91	80	i
COc1ccc(Cn2c(=N)c(C(=O)NC3CCCCC3)cc3c(=O)n4ccccc4nc32)cc1	i	i	i	i	i	i
CN(C)c1cccc2c1C(=O)c1ccccc1C2=O	i	i	i	46	i	i
Cc1cc2oc(C(=O)Nc3ccc(S(N)(=O)=O)cc3)c(C)c2cc1Cl	i	28	i	i	i	i
O=C(c1cccc(C(=O)N2CCN(Cc3ccccc3)CC2)c1)N1CCN(Cc2ccccc2)CC1	i	i	i	i	i	i
CC(Nc1nc(N2CCNCC2)nc2ccccc12)c1ccccc1 (stereo not drawn)	i	i	i	i	i	i
CCCCNC(=O)C1(C)CCCCN1Cc1ccccc1-c1ccccc1 (stereo not drawn)	i	i	i	nt	nt	nt
Cc1cccc(OCc2nc(C#N)c(N3CC(C)CC(C)C3)o2)c1 (stereo not drawn)	i	i	i	i	i	38
CC(=O)N1Cc2cc(C(=O)NCC(F)(F)F)nc(-c3cccc(-c4cc5ccccc5o4)c3)c2[C@H]1CCO	i	i	i	nt	nt	nt
NC(=O)c1cc(-c2ccccc2)sc1NC(=O)CN1CCCCC1	i	25	i	i	i	i
CCN(CC)S(=O)(=O)c1cccc(C(=O)OCC(=O)c2ccc3c(c2)NC(=O)CO3)c1	i	i	17	i	i	i
Cc1cccc(NC(=O)c2ncn3c2C(=O)N(C)CC3)c1	i	i	i	nt	nt	nt
COc1ccc(NC(=O)c2cccc(N3C(=O)C4C5C=CC(C6CC56)C4C3=O)c2)cc1 (stereo not drawn)	i	i	15	i	i	i
CC(=O)N(C1=C(O)c2ccccc2C(=O)C1=O)C1CCCCC1	i	i	i	36	i	i
Nc1ccc(S(=O)(=O)Nc2nccc(/C=C/c3ccc([N+](=O)[O-])cc3)n2)cc1	i	i	i	i	i	i
CCn1c(SC(C)C(=O)NC2CCCC2)nc2cc(S(N)(=O)=O)ccc21 (stereo not drawn)	i	i	i	i	i	i
Cc1ccc(S(=O)(=O)CCN2C=CC(C(F)(F)F)=NCC2)cc1	i	i	17	i	i	i
CCc1nc2c(OCc3ccc(Cl)cc3Cl)cccn2c1N(C)C(=O)c1ccccc1F	i	i	i	nt	nt	nt
COC(=O)c1cc(S(=O)(=O)N2CCN(c3cccc(OC)c3)CC2)cn1C	i	i	i	i	i	i
CN(C)c1ccc(/C=N/NC(=O)C(=O)/C=C2\NC3(CCCC3)Cc3ccccc32)cc1	i	i	i	i	i	i
CC(=O)N(O)c1ccc(C=Cc2ccccc2)cc1	i	i	i	nt	nt	nt
O=C(CCCn1c(=O)c2sccc2n(CC(=O)OCc2ccccc2)c1=O)NCc1ccco1	i	i	i	i	i	i
SMILES	CHO-K1 Ca PAM	CHO-K1 Ca antag	CHO-K1 Ca ag	OX1R antag-1	OX1R antag-2	CHO parental Ca
COc1ccc(Cl)cc1NS(=O)(=O)c1c(C)nc2sccn2c1=O	i	i	i	i	i	i
CC(OC(=O)/C=C/c1ccco1)C(=O)NC1CCCCC1 (stereo not drawn)	i	i	i	nt	nt	nt
COc1ccc(CCn2c(=N)c(C(=O)NCC3CCCO3)cc3c(=O)n4ccccc4nc32)cc1OC (stereo not drawn)	i	i	i	50	i	i
CCOc1ccc(NC(=O)c2ccc(NC(=O)c3ccccc3Br)cc2)cc1	i	30	i	nt	nt	nt
CC(C)c1cc(C(=O)N2CCCC(N3CCN(c4ccc(F)cc4)CC3)C2)n(C)n1 (stereo not drawn)	i	i	i	nt	nt	nt
O=C(NCc1cccs1)c1csc([C@@H]2C[C@H](O)[C@@H](CO)O2)n1	i	i	i	nt	nt	nt
CCc1nccn1C(=O)c1cnn2c(C(F)F)cc(-c3ccc(C)cc3)nc12	i	i	i	i	i	i
COc1ccc(C(=O)NCc2nnc(SCC(=O)N3CCC(C)CC3)o2)cc1	i	i	i	i	i	i
CCCCOc1ncnc2c1[nH]c1ccc(OCC)cc12	i	i	i	i	i	i
CC1=NN(C(N)=S)C(=O)C1N=Nc1ccccc1O (stereo not drawn)	i	i	i	i	i	i
O=S1(=O)N=C(c2ccccc2)c2ccccc21	i	i	i	i	i	i
CCOc1ccccc1NC(=O)C1CCCCN1S(=O)(=O)c1ccccc1 (stereo not drawn)	i	i	i	53	i	i
COC(=O)N1CCN(c2ccc(Cl)c(Cl)c2)CC1	i	i	i	i	i	i
Cc1cccc(NC(=S)/N=C(\N)Nc2nc(C)c3ccc(C)cc3n2)c1	i	i	i	i	i	i
NC(=O)c1cc2ccc(O)cc2oc1=Nc1ccccc1	i	24.3	i	nt	nt	nt
Cc1cc(NC(=O)CN2C(=O)NC(C)(c3ccc(OC(F)F)cc3)C2=O)no1 (stereo not drawn)	i	i	i	i	i	i
Cc1ccc(C)c(COc2coc(CN3CCN(C(=O)c4ccco4)CC3)cc2=O)c1	i	i	i	i	i	i
COc1ccccc1C(=O)NC(=S)/C=C1/N(C)c2ccccc2C1(C)C	i	i	i	i	48.4	49.1
Cc1cc(NC(=O)COC(=O)C2CCC(=O)N2)c([N+](=O)[O-])cc1C (stereo not drawn)	i	i	i	61	i	i
S=C(Nc1ccc(Cl)c(Cl)c1)NC1CCN(Cc2ccccc2)CC1	i	24	i	i	96	93
Cc1ccc(/C=C(\NC(=O)c2ccccc2)C(=O)N2CCCC2C(=O)O)cc1 (stereo not drawn)	i	i	i	i	i	i
COc1ccc(NC(=O)c2ccc([N+](=O)[O-])o2)cc1	i	i	i	49	i	i
N#Cc1cc([N+](=O)[O-])ccc1NC(=O)CSc1n[nH]c(=O)n1C1CC1	i	i	i	33	i	i
CCN(Cc1ccccc1)C(=O)Cn1c(=O)n(CC(=O)NCc2ccco2)c(=O)c2sccc21	i	i	i	52	i	i
O=C(NNS(=O)(=O)c1ccc(F)cc1)c1cc(Cl)ccc1O	i	i	i	nt	nt	nt
CCOC(=O)c1[nH]c(C)c(C(=O)N2CCCC(Nc3ccc(C)c(C)c3)C2)c1C (stereo not drawn)	i	i	i	i	i	i
Nc1nc(SCc2ccc(Cl)cc2Cl)c2ncn(C3OC(CO)C(O)C3O)c2n1 (stereo not drawn)	i	i	i	nt	nt	nt
